Published values from different studies.
Protocols differ between the studies behind these lines.
Target: MAP kinase-activated protein kinase 2 (MAPKAPK2, Homo sapiens, UniProt P49137)

| Compound | effect on | mode | technique | concentration | endpoint | value |
| --- | --- | --- | --- | --- | --- | --- |
| COc1cc(Cl)c(C(=O)N[C@@H](CN[C@H]2CC[C@@H](N)CC2)Cc2ccc(C#N)cc2)cc1-c1ccc(CN[C@H](C)c2ccc(C)cc2)o1 | enzyme activity | inhibitor | – | 1 µM | remaining activity | 107% |
| Nc1ncc(-c2nc(N3CCOCC3)nc(N3CCOCC3)n2)c(C(F)F)n1 | binding | – | competition with immobilised ligand | 10 µM | remaining binding | 85% |
| Cn1cc(-c2cc(F)cc(N3CCn4c(cc5c4CCCC5)C3=O)c2CO)cc(Nc2ccc(N3CCN(C4COC4)CC3)cn2)c1=O | enzyme activity | inhibitor | – | 0.1 µM | inhibition | 5% |
| COc1ncccc1-c1cnn2ccc(N3CCN(C(=O)OC(C)C)CC3)nc12 | binding | – | competition with immobilised ligand | 1 µM | remaining binding | 100% |
| COc1cc(Nc2ncc(F)c(Nc3ccc4c(n3)NC(=O)C(C)(C)O4)n2)cc(OC)c1OC | binding | – | – | 10 µM | inhibition | 0% |
| CC(C)(C)c1cc(C=C(C#N)C#N)cc(Br)c1O | enzyme activity | inhibitor | – | 0.5 µM | remaining activity | 92.3% |
| Cn1cc(-c2cccc(N3CCc4c(sc5c4CC(C)(C)C5)C3=O)c2CO)cc(Nc2ccncn2)c1=O | enzyme activity | inhibitor | – | 1 µM | inhibition | -5% |
| Cc1nn(C)cc1-c1nc2c(N3CCN(Cc4ccc(Cl)cc4)CC3)c(Cl)cnc2[nH]1 | binding | – | competition with immobilised ligand | 1 µM | remaining binding | 100% |
| O=c1[nH]c2ccccc2n1C1CCN(Cc2ccc(-c3[nH]c4cc5ncnc5cc4nc3-c3ccccc3)cc2)CC1 | cell-free assay | – | – | 0.5 µM | remaining signal | 98.7% |
| Cn1cncc1[C@@](O)(COc1ccc(C#N)cc1-c1ccc(OC(F)(F)F)cc1)c1ccc(C#N)cc1 | cell-free assay | – | competition with immobilised ligand | 1 µM | remaining binding | 61% |
| C#Cc1n[nH]c2c(-c3cn(C(C)c4ccccn4)c(=O)[nH]c3=O)cc(F)cc12 (centres unmarked) | enzyme activity | inhibitor | – | 1 µM | inhibition | 13.1% |
